# Assay results from different studies.
# Organism: Pseudomonas aeruginosa
# Observed: microbial growth
SMILES,technique,strain,time,MIC
O=c1cc(-c2ccccc2)oc2cc(O)cc(O)c12,broth dilution,PAO1,,128 µg/mL
Cc1cccc2nc(-c3ccc([N+](=O)[O-])o3)[nH]c12,broth dilution,ATCC27853,,> 64 µg/mL
CC(C)Oc1c(NC(=O)c2ccc(NC(=O)[C@H](CC(N)=O)NC(=O)c3ccc(NC(=O)c4ccc(NC(=O)c5ccc([N+](=O)[O-])cc5)cc4)cc3)cc2)ccc(C(=O)Nc2ccc(C(=O)O)cc2)c1O,,PA14,,> 64 µg/mL
CCCCCCC#Cc1cncc(-c2nnc(SCc3ccc([N+](=O)[O-])o3)n2C2CC2)c1,,,,≥ 20 µg/mL
CNc1nc(Cl)c2c(c1O)C(=O)C1=C(O)[C@]3(O)C(=O)C(C(N)=O)=C(O)[C@@H](N(C)C)[C@@H]3C[C@@H]1C2.Cl.Cl.Cl,broth dilution,ATCC27853,,8 µg/mL
CN[C@H](CC(C)C)C(=O)N[C@H]1C(=O)N[C@@H](CC(N)=O)C(=O)N[C@H]2C(=O)N[C@H]3C(=O)N[C@H](C(=O)N[C@H](C(=O)O)c4cc(O)cc(O)c4-c4cc3ccc4O)[C@H](O)c3ccc(c(Cl)c3)Oc3cc2cc(c3O[C@@H]2O[C@H](CO)[C@@H](O)[C@H](O)[C@H]2O[C@H]2C[C@](C)(N)[C@H](O)[C@H](C)O2)Oc2ccc(cc2Cl)[C@H]1O,broth dilution,ATCC27853,18 h,> 32 µg/mL
C[C@@H](O)[C@H]1C(=O)N2C(C(=O)O)=C(S[C@@H]3CN[C@H](C(=O)N(C)C)C3)[C@H](C)[C@H]12,broth dilution,ATCC27853,,0.25 µg/mL
CCCCCCC/C=C/C(=O)N1C(=O)/C(=C(\O)c2ccc(F)cc2)C(=O)C1CC(C)C (stereo not shown),,PA01,,> 200 µg/mL
CC(C)Oc1c(NC(=O)c2ccc(NC(=O)[C@H](CC(N)=O)NC(=O)c3ccc(NC(=O)c4ccc(C#N)nc4)cc3)cc2)ccc(C(=O)Nc2ccc(C(=O)O)cc2)c1O,,PA14,,> 64 µg/mL
CC(C)CNc1nc(Cl)c2c(c1O)C(=O)C1=C(O)[C@]3(O)C(=O)C(C(N)=O)=C(O)[C@@H](N(C)C)[C@@H]3C[C@@H]1C2.Cl.Cl.Cl,broth dilution,ATCC27853,,> 32 µg/mL
CCCCCCC/C=C/C(=O)N1C(=O)/C(=C(\O)c2ccc(OCOCCOC)cc2)C(=O)C1CC(C)C (stereo not shown),,PA01,,> 200 µg/mL
COc1ccc(-c2nc3ccccc3n2Cc2ccccc2)cc1OC,broth dilution,ATCC27853,,256 µg/mL
CC1(C)S[C@@H]2[C@H](NC(=O)[C@H](N)c3ccccc3)C(=O)N2[C@H]1C(=O)O,,,,> 200 µg/mL
O=C1NN=C(N=Cc2ccc(O)c(O)c2)C1=NNn1c(-c2ccccc2)nc2ccccc2c1=O,broth dilution,,24 h,53.5 µM
NC[C@H]1O[C@H](O[C@H]2[C@H](O)[C@@H](O[C@H]3O[C@H](CO)[C@@H](O)[C@H](N)[C@H]3O)[C@H](N)C[C@@H]2N)[C@H](N)C[C@@H]1O,broth dilution,CMCC10104,,26.7 µM
CC1=NN(CNc2c(O)c(S(=O)(=O)O)cc3ccccc23)C(=O)C1=NNn1c(-c2ccccc2)nc2ccccc2c1=O,broth dilution,,24 h,41.8 µM
CC1(C)S[C@@H]2[C@H](NC(=O)C(C(=O)O)c3ccccc3)C(=O)N2[C@H]1C(=O)O (stereo partly shown),broth dilution,CMCC10104,,> 200 µM
C/C(=C\c1ccc(O)cc1)C(=O)Nc1ccc(C(=O)N[C@@H](CC(N)=O)C(=O)Nc2ccc(C(=O)Nc3ccc(C(=O)Nc4ccc(C(=O)O)cc4)c(O)c3OC(C)C)cc2)cc1,,PA14,,1 µg/mL
CCCc1nc(Cl)c2c(c1O)C(=O)C1=C(O)[C@]3(O)C(=O)C(C(N)=O)=C(O)[C@@H](N(C)C)[C@@H]3C[C@@H]1C2.Cl,broth dilution,ATCC27853,,> 32 µg/mL
Cn1c(SCc2ccc(Cl)cc2)nnc1-c1cncc(C#Cc2ccccc2)c1,,,,≥ 20 µg/mL
Cc1cccc(NCc2ccc(Oc3ccccn3)cc2)c1,,,,> 25 µg/mL
CN(C)[C@@H]1C(O)=C(C(N)=O)C(=O)[C@@]2(O)C(O)=C3C(=O)c4c(O)c(-c5ccccc5)nc(Cl)c4C[C@H]3C[C@@H]12.Cl,broth dilution,ATCC27853,,> 32 µg/mL
CC1(C)SC2C(NC(=O)C(NC(=O)C3=C(O)C(Cc4ccsc4)NC3=O)c3ccccc3)C(=O)N2C1C(=O)O (stereo not shown),,,,25 µg/mL
Cc1cc(C)n(C(=O)c2ccc(-n3c(C)ccc3C)cc2)n1,broth dilution,ATCC10145,18 h,250 µg/mL
O=C1NN=C(N=Cc2ccccc2O)C1=NNn1c(-c2ccccc2)nc2ccccc2c1=O,broth dilution,,24 h,111 µM
Cc1ccc(C)n1-c1ccc(-c2nnc(-c3ccccc3Cl)[nH]2)cc1,broth dilution,ATCC10145,18 h,250 µg/mL
NC1CCCCc2c1[nH]c1ccc(Cl)c(Cl)c21 (stereo not shown),broth dilution,PAO1,18 h,256 µg/mL
O=C(Cc1ccc(O)c(O)c1)NCCCCCCCC[P+](c1ccccc1)(c1ccccc1)c1ccccc1.[Br-],broth dilution,ATCC27853,18 h,> 32 µg/mL
Brc1cccc(NCc2ccc(Oc3ccccn3)cc2)c1,,,,> 50 µg/mL
CCCCCCCC(=O)Oc1c(C)c(O)c(C(=O)/C=C/c2ccccc2)c(OC)c1C,broth dilution,ATCC27853,,5000 µg/mL
CCCCCCC/C=C/C(=O)N1C(=O)/C(=C(/C)O)C(=O)C1CO (stereo not shown),,PA01,,> 200 µg/mL
COc1c(C)c(OC(C)=O)c(C)c(O)c1C(=O)/C=C/c1ccccc1,broth dilution,ATCC27853,,5000 µg/mL
CCCCCCC/C=C/C(=O)N1C(=O)/C(=C(\O)c2ccc(O)cc2)C(=O)C1CC(C)C (stereo not shown),,PA01,,> 200 µg/mL
CC(C)Oc1c(NC(=O)c2ccc(NC(=O)[C@H](CC(N)=O)NC(=O)c3ccc(NC(=O)c4ccc(F)cc4)cc3)cc2)ccc(C(=O)Nc2ccc(C(=O)O)cc2)c1O,,PA14,,> 64 µg/mL
O=c1c(O)c(-c2ccc(O)c(O)c2)oc2cc(O)cc(O)c12,broth dilution,PAO1,,256 µg/mL
CN(C)[C@@H]1C(O)=C(C(N)=O)C(=O)[C@@]2(O)C(O)=C3C(=O)c4c(cc5ccc(CN6CC(F)(F)C6)cc5c4O)C[C@H]3C[C@@H]12,broth dilution,ATCC27853,,32 µg/mL
CC(C)Oc1c(NC(=O)c2ccc(NC(=O)[C@H](CC(N)=O)NC(=O)c3ccc(NC(=O)c4ccc5c(c4)COC5=O)cc3)cc2)ccc(C(=O)Nc2ccc(C(=O)O)cc2)c1O,,PA14,,> 64 µg/mL
COc1c(C)c(OC)c(C(=O)/C=C/c2ccccc2)c(OC)c1C,broth dilution,ATCC27853,,5000 µg/mL
COC1CN(Cc2ccc3cc4c(c(O)c3c2)C(=O)C2=C(O)[C@]3(O)C(=O)C(C(N)=O)=C(O)[C@@H](N(C)C)[C@@H]3C[C@@H]2C4)C1,broth dilution,ATCC27853,,32 µg/mL
Cc1ccc(C)n1-c1ccc(-c2nnc(-c3c(Cl)cccc3Cl)[nH]2)cc1,broth dilution,ATCC10145,18 h,62.5 µg/mL
COc1cccc(NCc2ccc(Oc3ccccn3)cc2)c1,,,,> 25 µg/mL
CC(C)Oc1c(NC(=O)c2ccc(NC(=O)[C@H](CC(N)=O)NC(=O)c3ccc(NC(=O)c4cc(=O)c(O)c[nH]4)cc3)cc2)ccc(C(=O)Nc2ccc(C(=O)O)cc2)c1O,,PA14,,> 64 µg/mL
COc1cc(Cc2cnc(N)nc2N)cc(OC)c1OC,broth dilution,,24 h,8 µg/mL
Clc1ccc(Cn2c(-c3ccc(Cl)cc3)nc3ccccc32)cc1,broth dilution,ATCC27853,,256 µg/mL
CC(C)Oc1c(N)ccc(C(=O)Nc2ccc(C(=O)N[C@@H](CC(N)=O)C(=O)Nc3ccc(C(=O)Nc4ccc(C(=O)Nc5ccc(C(=O)O)cc5)c(O)c4OC(C)C)cc3)cc2)c1O,,PA14,,32 µg/mL
Cc1ncc(O)c2c1C[C@H]1C[C@H]3[C@H](N(C)C)C(O)=C(C(N)=O)C(=O)[C@@]3(O)C(O)=C1C2=O.Cl.Cl,broth dilution,ATCC27853,,16 µg/mL
CCCCCCCCCCCC(=O)Oc1c(C)c(O)c(C(=O)/C=C/c2ccccc2)c(OC)c1C,broth dilution,ATCC27853,,5000 µg/mL
CC(C)Oc1c(NC(=O)c2ccc(NC(=O)[C@H](CC(N)=O)NC(=O)c3ccc(NC(=O)CCc4ccc(C#N)cc4)cc3)cc2)ccc(C(=O)Nc2ccc(C(=O)O)cc2)c1O,,PA14,,> 64 µg/mL
CN(C)[C@@H]1C(O)=C(C(N)=O)C(=O)[C@@]2(O)C(O)=C3C(=O)c4c(cc5ccc(CN6CC(F)C6)cc5c4O)C[C@H]3C[C@@H]12,broth dilution,ATCC27853,,32 µg/mL
